Only some compounds are listed: those with a hit (about 2.2% of all), similar ones and a draw of the others.
PDI inh: inhibitors of human PDI, primary screen, biochemical, turbidity, single point, plate reader; Protein disulfide-isomerase (Homo sapiens), P07237; AID 588391, 2011; actives 0.052% (n = 350,000); inhibition, % at 10 µM; PDI insulin aggregation turbidity, A650, 90 min;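 active means mean inhibition across replicates of 30% or more, whatever share of single replicates reach that level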
Target sequence (P07237 whole entry, looked up): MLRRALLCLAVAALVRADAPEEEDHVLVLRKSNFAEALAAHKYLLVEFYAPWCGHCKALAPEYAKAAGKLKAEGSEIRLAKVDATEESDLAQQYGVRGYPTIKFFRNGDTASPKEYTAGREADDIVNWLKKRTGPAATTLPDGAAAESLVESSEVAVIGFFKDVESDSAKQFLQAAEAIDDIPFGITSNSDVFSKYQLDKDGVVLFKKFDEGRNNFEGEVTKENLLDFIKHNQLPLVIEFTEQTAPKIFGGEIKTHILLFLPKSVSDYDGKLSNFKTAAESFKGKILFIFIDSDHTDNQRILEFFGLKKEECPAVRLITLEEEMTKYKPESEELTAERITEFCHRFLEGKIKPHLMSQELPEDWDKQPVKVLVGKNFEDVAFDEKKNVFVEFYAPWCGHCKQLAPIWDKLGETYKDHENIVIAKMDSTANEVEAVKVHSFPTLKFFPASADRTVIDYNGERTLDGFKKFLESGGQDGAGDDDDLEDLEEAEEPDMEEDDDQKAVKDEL
rRNA inh HTS: reduced GFP signal of wild-type E. coli, primary screen, bacterial rRNA inhibitor project, GFP/RFP fluorescence, OD600, single point | actives 1.6% (n = 350,000) | GFP signal change (wild-type ribosome), % (test concentration not listed) | AID 720706, 2013 | E. coli WT GFP vs humanized-ribosome RFP mutants, 24 h; stronger effect = lower value; DMSO median 0, no signal -100;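 active means significant combined selectivity score with lowered wild-type GFP, culture density cut under 30%, mutant RFP and density less affected; inactive means any of these conditions unmet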
PvdQ inh: P. aeruginosa PvdQ acylase inhibitors, primary screen, biochemical, fluorescence, plate reader and imaging, single point | PvdQ acylase [Pseudomonas aeruginosa LESB58] | purified PvdQ acylase | inhibition, % at 10 µM | actives 0.063% (n = 340,000); in the data active means inhibition above about 30%, passing the limit was not always enough
ERp5 inh: inhibitors of ERp5-driven insulin aggregation, primary screen, biochemical, turbidity, absorbance 650 nm, single point; AID 651711, 2012; inhibition, % at 9.99 µM; Protein disulfide-isomerase A6 (Homo sapiens), Q15084; actives 0.05% (n = 350,000); 90 min;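 active means mean replicate inhibition above about 25%, with every replicate also reaching it, limit read from the data, passing the limit was not always enough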
FN deposit inh: inhibitors of fibronectin matrix deposition, primary screen, AH1F cells, Alexa488-fibronectin fluorescence, plate reader; AH1F fibroblasts, overnight; inhibition, % at 12.6 µM; actives 0.086% (n = 350,000);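 active means mean inhibition across replicates of 30% or more, regardless of how many single replicates reach that level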
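material = AH1F fibroblast monolayer depositing Alexa488-labelled fibronectin into matrix | amount = 10000 AH1F cells/well | buffer or medium = DMEM plus 2% serum, read in PBS | incubation = 1 h cell adhesion before compound, then overnight fibronectin incubation | detection = fluorescence at 485 nm excitation, 525 nm emission | evaluation = percent inhibition as loss of matrix-bound fibronectin fluorescence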
HIV Env fusion: inhibitors of HIV-1 Env-driven cell-cell fusion, primary screen, HeLa-JRFL effector, CEM21 target cells, luciferase; actives 1.1% (n = 360,000); inhibition, % at 12.3 µM;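 active means mean replicate inhibition score of at least 50 and every replicate individually at or above 50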
Numbers stand for hits; 0 = inactive; ? = inconclusive; - = no result given; [ ] = dose if it differs, or a comment.

SMILES	PDI inh	rRNA inh HTS	PvdQ inh	ERp5 inh	FN deposit inh	HIV Env fusion
CCn1c(SCC(=O)N2CCCCC2)nc2c(c1=O)SCC2	0	0	0	0	0	0
CCOC(=O)N1CCN(S(=O)(=O)c2ccc(C(=O)NNc3nc4c(C)cccc4s3)cc2)CC1	-	0	0	0	0	60
CCN1CCN(C(c2ccccc2)c2nnnn2Cc2ccc3c(c2)OCO3)CC1 (stereo unspecified)	0	0	0	0	0	0
Cc1cc(C(=O)N/N=C/c2ccc(-c3ccc([N+](=O)[O-])cc3C)o2)n[nH]1	0	-41.2	0	0	0	0
c1coc(-c2cnc3ccccc3n2)c1	?	0	-	0	-	0
C=C(C)c1cccc(C(C)(C)NC(=O)Nc2ncccn2)c1	0	-	0	-	0	0
N#Cc1cnn(-c2cc(Cl)ccc2Cl)c1N	0	-	-	0	0	0
CC1CC(C)CN(C(=O)c2ccc(-c3ccc([N+](=O)[O-])cc3)o2)C1 (stereo unspecified)	0	-20.9	0	0	0	0
O=C(C[C@H]1C=C[C@@H](NC(=O)Nc2ccccc2F)[C@@H](CO)O1)NCc1ccc(Cl)cc1	-	0	-	0	-	72.3[16.7 µM]
O=C(NNc1ccc([N+](=O)[O-])cc1)C12CC3CC(CC(C3)C1)C2	0	-	0	-	0	69
Nc1nc(-c2ccc([N+](=O)[O-])cc2)cs1	0	-	0	-	-	-
Cc1cccc(C)c1NC(=O)c1cccc(C(=O)Nc2c(C)cccc2C)n1	0	-25.1	0	0	0	0
O=S(=O)(N[C@@H]1CC[C@@H](CCn2cc(-c3ccccc3F)nn2)O[C@H]1CO)c1ccc(F)cc1	-	0	-	0	-	-
Cc1ccc(NC(=S)Nc2ccc3cn[nH]c3c2)c(C)c1	0	-26	0	0	0	0
OC(CN1CCOCC1)Cn1cnc2ccccc21 (stereo unspecified)	0	0	0	0	0	0
Cc1cccc(S(=O)(=O)N(C)C[C@H]2OCc3cn(nn3)CCCC(=O)N([C@@H](C)CO)C[C@H]2C)c1	-	0	-	0	0	0
CCOC(=O)Oc1c(OC)cc(C(=O)O[C@@H]2C[C@@H]3CN4CCc5c([nH]c6cc(OC)ccc56)[C@H]4C[C@@H]3[C@H](C(=O)OC)[C@H]2OC)cc1OC	34.5	-	0	?	0	0
Cc1ccc(S(=O)(=O)Nc2cccc3c2O[C@@H](CN(C)S(=O)(=O)c2cn(C)cn2)[C@@H](C)CN([C@@H](C)CO)C3=O)cc1	-	0	-	-	-	0
O=C(NC12CC3CC(CC(C3)C1)C2)N1CCN(c2ccccn2)CC1	0	0	0	0	-	-
C[C@@H]1CN([C@H](C)CO)C(=O)c2cc(NS(=O)(=O)c3ccc(F)cc3)ccc2O[C@@H](C)CCCCO[C@H]1CN(C)S(=O)(=O)c1ccccc1	-	0	-	0	0	-
CCCCNc1ccc2c(c1)OC[C@@H](Cc1ccccc1)NS2(=O)=O	-	-27.7	-	0	0	0
Cc1ccc(NC2=C(Cl)C(=O)OC2OC(=O)c2ccccc2)c(C)c1 (stereo unspecified)	0	-41.1	0	0	0	0
COc1ccc(C(=O)NC(=S)NCc2cccnc2)cc1OC	0	-29	0	0	0	0
Cc1onc(-c2c(Cl)cccc2Cl)c1C(=O)NN1CCCCCC1	0	-13.2	0	0	0	0
Cc1ccc(OCc2ccc(C(=O)O)o2)c([N+](=O)[O-])c1	0	-26.5	0	0	0	0
C[C@@H]1CCCCO[C@@H](CN(C)S(=O)(=O)c2cccs2)[C@H](C)CN([C@@H](C)CO)C(=O)c2cc(NC(=O)Nc3cccc4ccccc34)ccc2O1	-	0	-	-	-	0
Oc1ccccc1C=NNC(=S)NC1CC2C=CC1C2 (stereo unspecified)	0	0	-	0	0	0
Cc1cc(C(=O)CSc2nc3ccc(Cl)cc3[nH]2)c(C)n1C	0	-	0	-	0	0
C[C@@H]1CN([C@@H](C)CO)C(=O)c2cc(C#CC3CCCCC3)cnc2O[C@@H]1CN(C)Cc1cccnc1	-	0	-	-	-	0
